Laboratory results as given in ChEMBL document CHEMBL2086314, “Synthesis and anticonvulsant activity of new N-Mannich bases derived from 3-(2-fluorophenyl)- and 3-(2-bromophenyl)-pyrrolidine-2,5-diones. Part II” (Bioorg Med Chem, 2012).

What was measured:
[1] = system: Mus musculus; assay: Anticonvulsant activity in ip dosed CF-1 albino mouse assessed as protection from maximal electric shock-induced seizures measured after 0.5 hrs; assay type: functional; conditions: read-out: MED
Outline: (§1)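 Male CF-1 mice dosed ip at 30, 100 or 300 mg/kg, suspension in 0.5% methylcellulose/water. MES: corneal electrodes primed with electrolyte containing anaesthetic, 50 mA, 60 Hz, 0.2 s. Examined 0.5 and 4 h after dosing. Value is the minimum dose protecting half or more of the animals.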

[2] = system: Mus musculus; assay: Anticonvulsant activity in ip dosed CF-1 albino mouse assessed as protection from maximal electric shock-induced seizures measured after 4 hrs; assay type: functional; conditions: read-out: MED; outline: as §1
[3] = system: Mus musculus; assay: Anticonvulsant activity in ip dosed CF-1 albino mouse assessed as protection against subcutaneous pentylenetetrazol-induced seizures measured after 4 hrs; assay type: functional; conditions: read-out: MED
Outline: (§2)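 scPTZ test in male CF-1 mice. Compound suspended in 0.5% methylcellulose/water, ip at 30, 100 or 300 mg/kg. Pentylenetetrazole 85 mg/kg (CD97, clonic seizures lasting at least 5 s) given subcutaneously at the test time, read at 0.5 and 4 h. Value is the minimum dose protecting half or more of the animals.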

[4] = system: Mus musculus; assay: Neurotoxicity in ip dosed CF-1 albino mouse assessed as motor impairment measured after 0.5 hrs by rotarod test; assay type: toxicity, organism-based; conditions: in vivo
Outline: (§3)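 Rotarod neurotoxicity in male CF-1 mice given ip doses of 30, 100 or 300 mg/kg (0.5% methylcellulose suspension), examined 0.5 and 4 h after dosing. Impairment means failing to hold balance on the rod for 1 min. Value is the minimum dose causing toxicity in half or more of the animals; response comments are recorded.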

[5] = system: Mus musculus; assay: Neurotoxicity in CF-1 albino mouse assessed as motor impairment at 300 mg/kg, ip measured after 4 hrs by rotarod test; assay type: toxicity, organism-based; design: dose 300 mg/kg, route intraperitoneal; conditions: in vivo; outline: as §3
[6] = system: Mus musculus; assay: Neurotoxicity in CF-1 albino mouse assessed as inability to grasp rotarod at 300 mg/kg, ip measured after 0.5 hrs by rotarod test; assay type: toxicity, organism-based; design: dose 300 mg/kg, route intraperitoneal; conditions: in vivo; outline: as §3
[7] = system: Mus musculus; assay: Neurotoxicity in CF-1 albino mouse assessed as loss of […] reflex at 300 mg/kg, ip measured after 0.5 hrs by rotarod test; assay type: toxicity, organism-based; design: dose 300 mg/kg, route intraperitoneal; conditions: in vivo; outline: as §3
[8] = system: Mus musculus; assay: Anticonvulsant activity in ip dosed CF-1 albino mouse assessed as protection against subcutaneous pentylenetetrazol-induced seizures measured after 0.5 hrs; assay type: functional; conditions: read-out: MED; outline: as §2
[9] = system: Mus musculus; assay: Neurotoxicity in CF-1 albino mouse assessed as myoclonic jerks at 300 mg/kg, ip measured after 4 hrs by rotarod test; assay type: toxicity, organism-based; design: dose 300 mg/kg, route intraperitoneal; conditions: in vivo
[10] = system: Rattus norvegicus; assay: Anticonvulsant activity in Sprague-Dawley rat assessed as protection from maximum electric shock-induced seizures at 30 mg/kg, po measured after 0.25 hrs; assay type: functional
Outline: (§4)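 Male Sprague–Dawley rats, four per group, given 30 mg/kg orally as a suspension in 0.5% methylcellulose/water. MES stimulus 150 mA, 60 Hz, 0.2 s via corneal electrodes. Tested at 0.25, 0.5, 1, 2 and 4 h; value is rats protected out of four.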

[11] = system: Rattus norvegicus; assay: Anticonvulsant activity in Sprague-Dawley rat assessed as protection from maximum electric shock-induced seizures at 30 mg/kg, po measured after 0.5 hrs; assay type: functional; outline: as §4
[12] = system: Rattus norvegicus; assay: Anticonvulsant activity in Sprague-Dawley rat assessed as protection from maximum electric shock-induced seizures at 30 mg/kg, po measured after 1 hr; assay type: functional; outline: as §4
[13] = system: Rattus norvegicus; assay: Anticonvulsant activity in Sprague-Dawley rat assessed as protection from maximum electric shock-induced seizures at 30 mg/kg, po measured after 2 hrs; assay type: functional; outline: as §4
[14] = system: Rattus norvegicus; assay: Anticonvulsant activity in Sprague-Dawley rat assessed as protection from maximum electric shock-induced seizures at 30 mg/kg, po measured after 4 hrs; assay type: functional; outline: as §4
[15] = system: Rattus norvegicus; assay: Neurotoxicity in Sprague-Dawley rat assessed as motor impairment at 30 mg/kg, po by rotarod test; assay type: toxicity, organism-based; design: dose 30 mg/kg, route oral; conditions: in vivo
Outline: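 Male Sprague–Dawley rats, four animals, oral 30 mg/kg in 0.5% methylcellulose/water. Motor impairment on the rotarod (failure to keep balance for 1 min) assessed alongside MES at five times from 0.25 to 4 h.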

[16] = Neurotoxicity in ip dosed CF-1 albino mouse assessed as motor impairment by rotarod test; assay type: toxicity, organism-based; conditions: in vivo
[17] = system: Mus musculus; assay: Anticonvulsant activity in CF-1 albino mouse assessed as protection against 6 Hz psychomotor seizure at 100 mg/kg, ip measured after 0.25 hrs; assay type: functional; conditions: route intraperitoneal
Outline: (§5)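 6-Hz psychomotor seizure in male CF-1 mice, compound suspended in 0.5% methylcellulose/water, given ip (100 or 75 mg/kg). Corneal stimulation with 0.2 ms monopolar rectangular pulses at 6 Hz for 3 s, 32 mA, constant-current device. Protected if normal exploratory behaviour resumes within 10 s. Tested 0.25–4 h after dosing; value is mice protected out of four.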

[18] = system: Mus musculus; assay: Anticonvulsant activity in CF-1 albino mouse assessed as protection against 6 Hz psychomotor seizure at 100 mg/kg, ip measured after 0.5 hrs; assay type: functional; conditions: route intraperitoneal; outline: as §5
[19] = system: Mus musculus; assay: Anticonvulsant activity in CF-1 albino mouse assessed as protection against 6 Hz psychomotor seizure at 100 mg/kg, ip measured after 1 hr; assay type: functional; conditions: route intraperitoneal; outline: as §5
[20] = system: Mus musculus; assay: Anticonvulsant activity in CF-1 albino mouse assessed as protection against 6 Hz psychomotor seizure at 100 mg/kg, ip measured after 2 hrs; assay type: functional; conditions: route intraperitoneal; outline: as §5
[21] = system: Mus musculus; assay: Anticonvulsant activity in CF-1 albino mouse assessed as protection against 6 Hz psychomotor seizure at 100 mg/kg, ip measured after 4 hrs; assay type: functional; conditions: route intraperitoneal; outline: as §5
[22] = system: Mus musculus; assay: Anticonvulsant activity in ip dosed CF-1 albino mouse assessed as protection against 6 Hz psychomotor seizures; assay type: functional
Outline: (§6)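 6-Hz test (32 mA, 0.2 ms pulses at 6 Hz for 3 s, corneal) in male CF-1 mice dosed ip. Quantified at the time of peak effect in groups of eight across at least three doses giving 10–90% effect. ED50 and TD50 (minimal neurological toxicity) obtained by regression; PI = TD50/ED50.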

[23] = species: Mus musculus; assay: Protective index, ratio of TD50 for CF-1 albino mouse to ED50 for CF-1 albino mouse assessed as protection from 6 Hz psychomotor seizure; assay type: functional; outline: as §6
[24] = system: Mus musculus; assay: Anticonvulsant activity in ip dosed 6 Hz psychomotor-induced seizure in CF-1 albino mouse assessed as time of peak effect; assay type: functional

Question: Which minimal effective dose [1] does the source give for `O=C1CC(c2ccccc2F)C(=O)N1CN1CCOCC1` (racemic) here?
Answer: 100 mg/kg

Question: What about the minimal effective dose [2] of the same molecule?
Answer: 100 mg/kg

Question: What about the minimal effective dose [3] of the same molecule?
Answer: 300 mg/kg

Question: And the MTC [4]?
Answer: 300 mg/kg

Question: What about the Activity [5] of the same molecule?
Answer: Non-toxic

Question: And the Activity [6]?
Answer: Toxic

Question: What about the Activity [7] of the same molecule?
Answer: Toxic

Question: What about the minimal effective dose [8] of the same molecule?
Answer: 300 mg/kg

Question: What about the Activity [9] of the same molecule?
Answer: Toxic

Question: What about the Activity [10] of the same molecule?
Answer: 25%

Question: And the Activity [11]?
Answer: 25%

Question: What about the Activity [12] of the same molecule?
Answer: 50%

Question: What about the Activity [13] of the same molecule?
Answer: 50%

Question: And the Activity [14]?
Answer: 25%

Question: And the Activity [15]?
Answer: Non-toxic

Question: And the TD50 [16]?
Answer: 253 mg/kg

Question: What about the Activity [17] of the same molecule?
Answer: 100%

Question: And the Activity [18]?
Answer: 100%

Question: What about the Activity [19] of the same molecule?
Answer: 100%

Question: And the Activity [20]?
Answer: 75%

Question: What about the Activity [21] of the same molecule?
Answer: 25%

Question: And the ED50 [22]?
Answer: 103 mg/kg

Question: And the “Ratio TD50/ED50” value [23]?
Answer: 2.46

Question: And the Time [24]?
Answer: 4 h
